These results are taken from ChEMBL document CHEMBL5136969, “A niclosamide-tobramycin hybrid adjuvant potentiates cefiderocol against P. aeruginosa” (2021).

As usually defined, the MIC is the lowest concentration found to suppress growth.

For experiment [1], the system named is Escherichia coli. In words: Potentiation of cindamycin-induced antibiotic activity against Escherichia coli ATCC 25922 assessed as MIC fold reduction at 8 ug/ml after 18 hrs by microbroth dilution method. Type of experiment: functional. To be noted: dose 8 µg/ml. Put shortly: (§1)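 Adjuvant held at a fixed 8 μg/mL while the antibiotic was 2-fold serially diluted in Mueller-Hinton broth (MHB), per CLSI microbroth dilution. Overnight cultures were adjusted in saline to 0.5 McFarland, then diluted 1:50 in MHB to about 5 × 10^5 CFU/mL final, and incubated 18 h at 37 °C. MIC was the lowest concentration with no visible turbidity, confirmed at 590 nm. Fold potentiation = MIC alone / MIC with adjuvant.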
For orientation: In broth dilution the organism is exposed to a series of concentrations in liquid medium.

Experiment [2] concerns Pseudomonas aeruginosa. In words: Antibacterial activity against Pseudomonas aeruginosa PAO1 assessed as reduction in bacterial growth after 18 hrs by microbroth dilution method. The format is functional. In outline:
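CLSI broth microdilution. Overnight cultures were adjusted in saline to 0.5 McFarland, diluted 1:50 in Mueller-Hinton broth (MHB), and inoculated at about 5 × 10^5 CFU/mL. Agents were 2-fold serially diluted in MHB, mixed 1:1 with inoculum, and held at 37 °C for 18 h. MIC was the lowest concentration with no visible turbidity, confirmed at 590 nm.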

Experiment [3] concerns Acinetobacter baumannii. The experiment can be described thus: Potentiation of erythromycin-induced antibiotic activity against Acinetobacter baumannii ATCC 17978 assessed as MIC fold reduction at 8 ug/ml after 18 hrs by microbroth dilution method. The format is functional. To be noted: dose 8 µg/ml. Put shortly:
as §1

In experiment [4] the test system is Pseudomonas aeruginosa. In words: Antibacterial activity against colistin-resistant clinical isolate Pseudomonas aeruginosa PA101243 assessed as reduction in bacterial growth by measuring FIC index after 18 hrs by microbroth dilution method. The format is functional. Put shortly:
(§2)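 Checkerboard in MHB (iron-replete, not iron-depleted CAMHB). Cefiderocol was 2-fold serially diluted along one axis and the adjuvant along the other. Inoculum was 0.5 McFarland diluted 1:50, about 5 × 10^5 CFU/mL final. Incubation was 18 h at 37 °C, with turbidity read visually and confirmed at 590 nm. FIC was the MIC in combination over the MIC alone for each agent, and the FIC index was their sum. Cut-offs were ≤0.5 synergy, >0.5–4 additive, >4 antagonism.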

The next experiment deals with Klebsiella pneumoniae. In words: Antibacterial activity against Klebsiella pneumoniae KP113254 assessed as potentiation of cefiderocol antibacterial activity by measuring FIC after 18 hrs by microbroth dilution method. The format is functional. In outline:
(§3)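 Checkerboard in MHB. Cefiderocol was 2-fold serially diluted along one axis and the adjuvant along the other. Inoculum was prepared from 0.5 McFarland saline suspensions diluted 1:50 in MHB, giving about 5 × 10^5 CFU/mL final. Plates ran 18 h at 37 °C, with turbidity confirmed at 590 nm. FIC = combination MIC ÷ MIC alone for each agent, and FIC index = sum of both. Interpretation: ≤0.5 synergy, >0.5–4 additive, >4 antagonism.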

The test system of experiment [5] is Pseudomonas aeruginosa. In words: Antibacterial activity against MDR clinical isolate Pseudomonas aeruginosa PA260 assessed as reduction in bacterial growth after 18 hrs in presence of cefiderocol by microbroth dilution method. Type of experiment: functional. In outline:
as §3

The test system of experiment [6] is Acinetobacter baumannii. In words: Potentiation of aztreonam-induced antibiotic activity against Acinetobacter baumannii ATCC 17978 assessed as MIC fold reduction at 8 ug/ml after 18 hrs by microbroth dilution method. The format is functional. To be noted: dose 8 µg/ml. In outline: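 Initial screen in MHB using a fixed 8 μg mL−1 of adjuvant combined with each antibiotic under 2-fold dilution. Broth microdilution used about 5 × 10^5 CFU/mL at 37 °C for 18 h, with visible turbidity read and confirmed at 590 nm. Fold-potentiation = antibiotic MIC alone ÷ antibiotic MIC with adjuvant.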

For experiment [7], the system named is Pseudomonas aeruginosa. In words: Potentiation of antibiotic activity against Pseudomonas aeruginosa PA259 assessed as MIC fold reduction in ID-CAMHB condition at 8 ug/ml after 18 hrs by microbroth dilution method. To be noted: dose 8.0 µg/ml.
Experiment [8] relates to Escherichia coli. In words: Potentiation of erythromycin-induced antibiotic activity against Escherichia coli ATCC 25922 assessed as MIC fold reduction at 8 ug/ml after 18 hrs by microbroth dilution method. Type of experiment: functional. To be noted: dose 8 µg/ml. Put shortly:
as §1

The test system of experiment [9] is Pseudomonas aeruginosa. The experiment can be described thus: Antibacterial activity against colistin-resistant clinical isolate Pseudomonas aeruginosa PA114228 assessed as reduction in bacterial growth after 18 hrs in presence of cefiderocol by microbroth dilution method. Type of experiment: functional. Put shortly: as §2
Experiment [10] has as its system Escherichia coli. The experiment can be described thus: Antibacterial activity against Escherichia coli 107115 assessed as potentiation of cefiderocol antibacterial activity by measuring FIC after 18 hrs by microbroth dilution method. Type of experiment: functional. In outline: (§4)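 Checkerboard in Mueller-Hinton broth: cefiderocol 2-fold diluted on one axis, adjuvant 2-fold on the other. Overnight cultures were adjusted to 0.5 McFarland in saline, diluted 1:50 in MHB, and inoculated at about 5 × 10^5 CFU/mL. Incubation was 18 h at 37 °C. Turbidity was read visually and confirmed at 590 nm. FIC index = FIC of antibiotic + FIC of adjuvant; ≤0.5 synergy, >4 antagonism.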

Experiment [11] deals with Pseudomonas aeruginosa. In words: Potentiation of fosfomycin-induced antibiotic activity against Pseudomonas aeruginosa PAO1 assessed as MIC fold reduction at 8 ug/ml after 18 hrs by microbroth dilution method. Type of experiment: functional. To be noted: dose 8 µg/ml. Put shortly: as §1
Experiment [12] relates to Pseudomonas aeruginosa. The experiment can be described thus: Potentiation of cefotaxime-induced antibiotic activity against Pseudomonas aeruginosa PAO1 assessed as MIC fold reduction at 8 ug/ml after 18 hrs by microbroth dilution method. The format is functional. To be noted: dose 8 µg/ml. Put shortly:
as §1

The subject of experiment [13] is Pseudomonas aeruginosa. In words: Antibacterial activity against colistin-resistant clinical isolate Pseudomonas aeruginosa PA114228 assessed as reduction in bacterial growth after 18 hrs by microbroth dilution method. Type of experiment: functional. In outline:
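Broth microdilution per CLSI in Mueller-Hinton broth (MHB). Overnight cultures were adjusted to 0.5 McFarland in saline, diluted 1:50 in MHB, and added at about 5 × 10^5 CFU/mL final to equal volumes of 2-fold serial dilutions of agent. Incubation was 18 h at 37 °C. MIC was the lowest concentration with no visible turbidity, confirmed by absorbance at 590 nm.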

In experiment [14] the test system is Acinetobacter baumannii. The experiment can be described thus: Potentiation of vancomycin-induced antibiotic activity against Acinetobacter baumannii ATCC 17978 assessed as MIC fold reduction at 8 ug/ml after 18 hrs by microbroth dilution method. Type of experiment: functional. To be noted: dose 8 µg/ml.
Experiment [15] has as its system Acinetobacter baumannii. In words: Potentiation of niclosamide-induced antibiotic activity against Acinetobacter baumannii ATCC 17978 assessed as MIC fold reduction at 8 ug/ml after 18 hrs by microbroth dilution method. Type of experiment: functional. To be noted: dose 8 µg/ml.
In experiment [16] the test system is Pseudomonas aeruginosa. The experiment can be described thus: Antibacterial activity against MDR clinical isolate Pseudomonas aeruginosa PA86052 assessed as potentiation of cefiderocol antibacterial activity by measuring FIC index after 18 hrs by microbroth dilution method. The format is functional. In outline:
as §2

The test system of experiment [17] is Enterobacter cloacae. In words: Antibacterial activity against Enterobacter cloacae 118564 assessed as potentiation of cefiderocol antibacterial activity by measuring FIC after 18 hrs by microbroth dilution method. The format is functional. In outline: as §4
Experiment [18] relates to Enterobacter cloacae. In words: Antibacterial activity against Enterobacter cloacae 117029 assessed as potentiation of cefiderocol antibacterial activity by measuring FIC after 18 hrs by microbroth dilution method. Type of experiment: functional. In outline: as §4
For experiment [19], the system named is Acinetobacter baumannii. In words: Potentiation of tobramycin-induced antibiotic activity against Acinetobacter baumannii ATCC 17978 assessed as MIC fold reduction at 8 ug/ml after 18 hrs by microbroth dilution method. To be noted: dose 8 µg/ml. The format is functional.
Experiment [20] has as its system Escherichia coli. The experiment can be described thus: Potentiation of ciprofloxacin-induced antibiotic activity against Escherichia coli ATCC 25922 assessed as MIC fold reduction at 8 ug/ml after 18 hrs by microbroth dilution method. To be noted: dose 8 µg/ml. The format is functional. In outline:
as §1

Experiment [21] relates to Escherichia coli. In words: Potentiation of chloamphenicol-induced antibiotic activity against Escherichia coli ATCC 25922 assessed as MIC fold reduction at 8 ug/ml after 18 hrs by microbroth dilution method. The format is functional. To be noted: dose 8 µg/ml. Put shortly:
as §1

Structures are written as SMILES. ≈ marks a conversion by molar mass, not a printed value. Calls of active or inactive are those of the source.

For `NC[C@H]1O[C@H](O[C@H]2[C@H](OCCCCc3cn(-c4ccc(NC(=O)c5cc(Cl)ccc5O)cc4)nn3)[C@@H](O[C@H]3O[C@H](CO)[C@@H](O)[C@H](N)[C@H]3O)[C@H](N)C[C@@H]2N)[C@H](N)C[C@@H]1O`, the “fold change (FC)” value in the experiment on Escherichia coli [1], in the experiment on Acinetobacter baumannii [3], with Acinetobacter baumannii [6], with Escherichia coli [8], in the experiment on Pseudomonas aeruginosa [11] and with Pseudomonas aeruginosa [12] was 4 throughout. Moreover, the “fold change (FC)” value in the experiment with Acinetobacter baumannii [14], in the experiment with Acinetobacter baumannii [15], in the experiment with Acinetobacter baumannii [19], in the experiment with Escherichia coli [20] and in the experiment on Escherichia coli [21] was 4 each time. Further, the MIC came out at 64 µg/mL (≈ 76.5 µM) with Pseudomonas aeruginosa [2], 0.125 µg/mL with Pseudomonas aeruginosa [5], 16 µg/mL in the experiment with Pseudomonas aeruginosa [9] and 32 µg/mL (≈ 38.3 µM) with Pseudomonas aeruginosa [13]. Also, the FIC in the experiment on Pseudomonas aeruginosa [4] is 0.125; in the experiment on Klebsiella pneumoniae, 0.5; in the experiment on Escherichia coli [10], 0.5; in the experiment on Pseudomonas aeruginosa [16], 1; with Enterobacter cloacae [17], 1; in the experiment on Enterobacter cloacae [18], 0.5. Further, the outcome in the experiment with Pseudomonas aeruginosa [7] was Active.
